Converted amounts (≈) assume the structure as drawn.
How the values were obtained:
[1] = test system: Aeromonas allosaccharophila; assay: Antimicrobial activity against Aeromonas allosaccharophila AL-1 expressing beta-lactamase PER6 by agar dilution method; assay type: functional
Method in brief: (§1)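 The test organism was environmental isolate AL-1, recovered from Seine River water on MacConkey agar containing ceftazidime (2 μg/ml). It was identified by API 32GN and 16S rRNA gene sequencing. MICs were determined by agar dilution on Mueller-Hinton agar and interpreted by CLSI guidelines.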

Escherichia coli [2] = assay: Antimicrobial activity against Escherichia coli DH10B harboring recombinant Aeromonas allosaccharophila AL-1 beta-lactamase PER6 by agar dilution method; assay type: functional; details: K-12 DH10B
Escherichia coli [3] = assay: Antimicrobial activity against Escherichia coli DH10B harboring recombinant Aeromonas allosaccharophila AL-1 beta-lactamase PER1 by agar dilution method; assay type: functional; details: K-12 DH10B
Escherichia coli [4] = assay: Antimicrobial activity against Escherichia coli DH10B harboring recombinant Aeromonas allosaccharophila AL-1 beta-lactamase PER2 by agar dilution method; assay type: functional; details: K-12 DH10B
[5] = test system: Aeromonas allosaccharophila; assay: Ratio of Kcat to Km for Aeromonas allosaccharophila AL-1 beta-lactamase PER2
[6] = test system: Aeromonas allosaccharophila; assay: Antimicrobial activity against Aeromonas allosaccharophila AL-1 expressing beta-lactamase PER6 by agar dilution method in presence of 4 ug/ml of clavulanic acid; assay type: functional; method in brief: as §1
Escherichia coli [7] = assay: Antimicrobial activity against Escherichia coli DH10B by agar dilution method; assay type: functional; details: K-12 DH10B
Method in brief: (§2)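 MICs measured by agar dilution on Mueller-Hinton agar plates, the method used for imipenem and imipenem combined with clavulanate; other MICs were obtained by Etest. Results were interpreted according to CLSI guidelines. Test strains were E. coli DH10B recombinants carrying cloned PER-1, PER-2 or PER-6 β-lactamase genes.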

Escherichia coli [8] = assay: Antimicrobial activity against Escherichia coli DH10B harboring recombinant Aeromonas allosaccharophila AL-1 beta-lactamase PER6 by agar dilution method in presence of 4 ug/ml of clavulanic acid; assay type: functional; details: K-12 DH10B
Escherichia coli [9] = assay: Antimicrobial activity against Escherichia coli DH10B harboring recombinant Aeromonas allosaccharophila AL-1 beta-lactamase PER1 by agar dilution method in presence of 4 ug/ml of clavulanic acid; assay type: functional; details: K-12 DH10B
Escherichia coli [10] = assay: Antimicrobial activity against Escherichia coli DH10B harboring recombinant Aeromonas allosaccharophila AL-1 beta-lactamase PER2 by agar dilution method in presence of 4 ug/ml of clavulanic acid; assay type: functional; details: K-12 DH10B
Escherichia coli [11] = assay: Antimicrobial activity against Escherichia coli DH10B by agar dilution method in presence of 4 ug/ml of clavulanic acid; assay type: functional; details: K-12 DH10B; method in brief: as §2
[12] = substrate: CC(=O)OCC1=C(C(=O)O)N2C(=O)[C@@H](NC(=O)Cc3cccs3)[C@H]2SC1; assay: (§3) Activity at Aeromonas allosaccharophila AL-1 beta-lactamase PER6
Method in brief: (§4)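 PER-6 enzyme was purified from a crude extract of E. coli DH10B(pPER-6). Purification used cation exchange on S-Sepharose at pH 6.8, then anion exchange on Q-Sepharose at pH 8. Purity was >90% by SDS-PAGE. The purified enzyme was used for hydrolysis and inhibition measurements.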

[13] = substrate: CC(C)(O/N=C(\C(=O)N[C@@H]1C(=O)N2C(C(=O)[O-])=C(C[n+]3ccccc3)CS[C@H]12)c1csc(N)n1)C(=O)O; assay: as §3; method in brief: as §4
[14] = substrate: CC1(C)S[C@@H]2[C@H](NC(=O)Cc3ccccc3)C(=O)N2[C@H]1C(=O)O; assay: as §3; method in brief: as §4
[15] = substrate: CC1(C)S[C@@H]2[C@H](NC(=O)[C@H](C(=O)O)c3ccsc3)C(=O)N2[C@H]1C(=O)O; assay: as §3; method in brief: as §4
[16] = substrate: CC1(C)S[C@@H]2[C@H](NC(=O)[C@H](N)c3ccccc3)C(=O)N2[C@H]1C(=O)O; assay: as §3; method in brief: as §4
[17] = substrate: CCN1CCN(C(=O)N[C@@H](C(=O)N[C@@H]2C(=O)N3[C@@H]2SC(C)(C)[C@@H]3C(=O)O)c2ccccc2)C(=O)C1=O; assay: as §3; method in brief: as §4
[18] = substrate: CO/N=C(\C(=O)N[C@@H]1C(=O)N2C(C(=O)O)=C(COC(C)=O)CS[C@H]12)c1csc(N)n1; assay: as §3; method in brief: as §4
[19] = substrate: CO/N=C(\C(=O)N[C@@H]1C(=O)N2C(C(=O)[O-])=C(C[N+]3(C)CCCC3)CS[C@H]12)c1csc(N)n1; assay: as §3; method in brief: as §4
[20] = substrate: CO/N=C(\C(=O)N[C@@H]1C(=O)N2C(C(=O)[O-])=C(C[n+]3cccc4c3CCC4)CS[C@H]12)c1csc(N)n1; assay: as §3; method in brief: as §4
[21] = substrate: C[C@@H](O)[C@H]1C(=O)N2C(C(=O)O)=C(SCCNC=N)C[C@H]12; assay: as §3; method in brief: as §4
[22] = substrate: C[C@@H](O)[C@H]1C(=O)N2C(C(=O)O)=C(S[C@@H]3CN[C@H](C(=O)N(C)C)C3)[C@H](C)[C@H]12; assay: as §3; method in brief: as §4
[23] = substrate: C[C@@H](O)[C@H]1C(=O)N2C(C(=O)O)=C(S[C@@H]3CN[C@H](C(=O)Nc4cccc(C(=O)O)c4)C3)[C@H](C)[C@H]12; assay: as §3; method in brief: as §4
[24] = substrate: C[C@H]1[C@H](NC(=O)/C(=N\OC(C)(C)C(=O)O)c2csc(N)n2)C(=O)N1S(=O)(=O)O; assay: as §3; method in brief: as §4
[25] = substrate: CC(=O)OCC1=C(C(=O)O)N2C(=O)[C@@H](NC(=O)Cc3cccs3)[C@H]2SC1; assay: (§5) Ratio of Kcat to Km for Aeromonas allosaccharophila AL-1 beta-lactamase PER6; method in brief: as §4
[26] = substrate: CC(C)(O/N=C(\C(=O)N[C@@H]1C(=O)N2C(C(=O)[O-])=C(C[n+]3ccccc3)CS[C@H]12)c1csc(N)n1)C(=O)O; assay: as §5; method in brief: as §4
[27] = substrate: CC1(C)S[C@@H]2[C@H](NC(=O)Cc3ccccc3)C(=O)N2[C@H]1C(=O)O; assay: as §5; method in brief: as §4
[28] = substrate: CC1(C)S[C@@H]2[C@H](NC(=O)[C@H](C(=O)O)c3ccsc3)C(=O)N2[C@H]1C(=O)O; assay: as §5; method in brief: as §4
[29] = substrate: CC1(C)S[C@@H]2[C@H](NC(=O)[C@H](N)c3ccccc3)C(=O)N2[C@H]1C(=O)O; assay: as §5; method in brief: as §4
[30] = substrate: CCN1CCN(C(=O)N[C@@H](C(=O)N[C@@H]2C(=O)N3[C@@H]2SC(C)(C)[C@@H]3C(=O)O)c2ccccc2)C(=O)C1=O; assay: as §5; method in brief: as §4
[31] = substrate: CO/N=C(\C(=O)N[C@@H]1C(=O)N2C(C(=O)O)=C(COC(C)=O)CS[C@H]12)c1csc(N)n1; assay: as §5; method in brief: as §4
[32] = substrate: CO/N=C(\C(=O)N[C@@H]1C(=O)N2C(C(=O)[O-])=C(C[N+]3(C)CCCC3)CS[C@H]12)c1csc(N)n1; assay: as §5; method in brief: as §4
[33] = substrate: CO/N=C(\C(=O)N[C@@H]1C(=O)N2C(C(=O)[O-])=C(C[n+]3cccc4c3CCC4)CS[C@H]12)c1csc(N)n1; assay: as §5; method in brief: as §4
[34] = substrate: C[C@@H](O)[C@H]1C(=O)N2C(C(=O)O)=C(SCCNC=N)C[C@H]12; assay: as §5; method in brief: as §4
[35] = substrate: C[C@@H](O)[C@H]1C(=O)N2C(C(=O)O)=C(S[C@@H]3CN[C@H](C(=O)N(C)C)C3)[C@H](C)[C@H]12; assay: as §5; method in brief: as §4
[36] = substrate: C[C@@H](O)[C@H]1C(=O)N2C(C(=O)O)=C(S[C@@H]3CN[C@H](C(=O)Nc4cccc(C(=O)O)c4)C3)[C@H](C)[C@H]12; assay: as §5; method in brief: as §4
[37] = substrate: C[C@H]1[C@H](NC(=O)/C(=N\OC(C)(C)C(=O)O)c2csc(N)n2)C(=O)N1S(=O)(=O)O; assay: as §5; method in brief: as §4

C[C@H]1[C@H](NC(=O)/C(=N\OC(C)(C)C(=O)O)c2csc(N)n2)C(=O)N1S(=O)(=O)O [AZTREONAM]
MIC [1]: 1 µg/mL (≈ 2.3 µM) | MIC (Escherichia coli [2]): > 256 µg/mL | MIC (Escherichia coli [3]): > 256 µg/mL | MIC (Escherichia coli [4]): > 256 µg/mL | kcat/Km [5]: 120000 M⁻¹ s⁻¹

C[C@@H](O)[C@H]1C(=O)N2C(C(=O)O)=C(SCCNC=N)C[C@H]12 [IMIPENEM ANHYDROUS]
MIC [1]: 1 µg/mL (≈ 3.34 µM) | MIC [6]: 0.5 µg/mL | kcat/Km [5]: < 10000 M⁻¹ s⁻¹

CO[C@@]1(NC(=O)C(C(=O)O)c2ccc(O)cc2)C(=O)N2C(C(=O)O)=C(CSc3nnnn3C)CO[C@@H]21 (stereo partly specified) [MOXALACTAM]
MIC [1]: < 0.06 µg/mL | MIC (Escherichia coli [2]): 2 µg/mL | MIC (Escherichia coli [3]): 1 µg/mL | MIC (Escherichia coli [4]): 0.5 µg/mL | MIC (Escherichia coli [7]): 0.12 µg/mL (≈ 0.231 µM)

CCN1CCN(C(=O)N[C@@H](C(=O)N[C@@H]2C(=O)N3[C@@H]2SC(C)(C)[C@@H]3C(=O)O)c2ccccc2)C(=O)C1=O [PIPERACILLIN]
MIC [1]: 4 µg/mL (≈ 7.73 µM) | MIC (Escherichia coli [2]): 256 µg/mL | MIC (Escherichia coli [3]): 32 µg/mL | MIC (Escherichia coli [4]): 256 µg/mL | MIC (Escherichia coli [7]): 1 µg/mL (≈ 1.93 µM) | kcat/Km [5]: 200000 M⁻¹ s⁻¹

C[C@@H](O)[C@H]1C(=O)N2C(C(=O)O)=C(S[C@@H]3CN[C@H](C(=O)Nc4cccc(C(=O)O)c4)C3)[C@H](C)[C@H]12
MIC [1]: 0.5 µg/mL (≈ 1.05 µM) | MIC (Escherichia coli [7]): < 0.03 µg/mL

CC1(C)S[C@@H]2[C@H](NC(=O)Cc3ccccc3)C(=O)N2[C@H]1C(=O)O
kcat/Km [5]: 120000 M⁻¹ s⁻¹

CO/N=C(\C(=O)N[C@@H]1C(=O)N2C(C(=O)[O-])=C(C[n+]3cccc4c3CCC4)CS[C@H]12)c1csc(N)n1 [CEFPIROME]
MIC [1]: 0.5 µg/mL (≈ 0.972 µM) | MIC (Escherichia coli [2]): 8 µg/mL | MIC (Escherichia coli [3]): 16 µg/mL | MIC (Escherichia coli [4]): 16 µg/mL | MIC (Escherichia coli [7]): 0.06 µg/mL (≈ 0.117 µM)

CC1(C)S[C@@H]2[C@H](NC(=O)[C@H](N)c3ccc(O)cc3)C(=O)N2[C@H]1C(=O)O [AMOXICILLIN]
MIC [1]: > 256 µg/mL | MIC (Escherichia coli [2]): > 256 µg/mL | MIC (Escherichia coli [3]): > 256 µg/mL | MIC (Escherichia coli [4]): > 256 µg/mL | MIC (Escherichia coli [7]): 4 µg/mL (≈ 10.9 µM) | MIC [6]: 12 µg/mL | MIC (Escherichia coli [8]): 4 µg/mL | MIC (Escherichia coli [9]): 4 µg/mL | MIC (Escherichia coli [10]): 6 µg/mL | MIC (Escherichia coli [11]): 4 µg/mL

B1: Extended-spectrum beta-lactamase PER-6 (Aeromonas allosaccharophila), D5HSX5 (protein)
chain: MNVIAKGVFTTTALLMLSLSSWVVSAQSPLLKEQIETIVTGKKATVGVAVWGPDDLEPLLVNPFEKFPMQSVFKMHLAMLVLHQVDQGKLDLNKTVAVNRAAVLQNTWSPMMKDHQGDEFTVTVQQLLQYSVSHSDNVACDLLFELVGGPAALHAYIQSLGIKETEVVANEAQMHADDQVQYKNWTSMKAAAQLLRKFEQKKQLSETSQALLWKWMVETTTGPQRLKGLLPAGTVVAHKTGTSGVRAGKTAATNDIGVIMLPDGRPLLVAVFVKDSAESARTNEAIIAQVAQAAYQFELKKLSAVSPD
Km [12]: 55 µM | kcat [12]: 8 s⁻¹ | Km [13]: 1000 µM | kcat [13]: 12 s⁻¹ | Km [14]: 200 µM | kcat [14]: 5 s⁻¹ | Km [15]: 9 µM | kcat [15]: 0.4 s⁻¹ | Km [16]: 20 µM | kcat [16]: 1 s⁻¹ | Km [17]: 4 µM | kcat [17]: 0.1 s⁻¹ | Km [18]: 900 µM | kcat [18]: 40 s⁻¹ | Km [19]: 2000 µM | kcat [19]: 10 s⁻¹ | Km [20]: 1500 µM | kcat [20]: 12 s⁻¹ | Km [21]: 1.5 µM | kcat [21]: 0.006 s⁻¹ | Km [22]: 10 µM | kcat [22]: 0.004 s⁻¹ | Km [23]: 7 µM | kcat [23]: 0.002 s⁻¹ | Km [24]: 40 µM | kcat [24]: 3 s⁻¹ | kcat/Km [25]: 145000 M⁻¹ s⁻¹ | kcat/Km [26]: 1e+07 M⁻¹ s⁻¹ | kcat/Km [27]: 25000 M⁻¹ s⁻¹ | kcat/Km [28]: 50000 M⁻¹ s⁻¹ | kcat/Km [29]: 50000 M⁻¹ s⁻¹ | kcat/Km [30]: 25000 M⁻¹ s⁻¹ | kcat/Km [31]: 45000 M⁻¹ s⁻¹ | kcat/Km [32]: 5000 M⁻¹ s⁻¹ | kcat/Km [33]: 8000 M⁻¹ s⁻¹ | kcat/Km [34]: 4000 M⁻¹ s⁻¹ | kcat/Km [35]: 400 M⁻¹ s⁻¹ | kcat/Km [36]: 300 M⁻¹ s⁻¹ | kcat/Km [37]: 7.5e+07 M⁻¹ s⁻¹

From ChEMBL document CHEMBL1687755, “PER-6, an extended-spectrum beta-lactamase from Aeromonas allosaccharophila” (Antimicrob Agents Chemother, 2010)
